In the library only some 3.7% were active in any assay of this set; here they are far more common.
Mdm2 MdmX PPI – inhibitors of human Mdm2-MdmX association, primary screen, cell-based, luminescence, split luciferase, SaOS-2, uHTS; Protein Mdm4 (Homo sapiens) + E3 ubiquitin-protein ligase Mdm2 (Homo sapiens), …; SaOS-2 split-luciferase Mdm2/MdmX complementation; inhibition, % at 8 µM; actives 3% (n = 330,000); AID 485346, 2010;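 active = inhibition of at least 50% at 8 µM in the primary screen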
Target sequence (O15151 whole entry, looked up): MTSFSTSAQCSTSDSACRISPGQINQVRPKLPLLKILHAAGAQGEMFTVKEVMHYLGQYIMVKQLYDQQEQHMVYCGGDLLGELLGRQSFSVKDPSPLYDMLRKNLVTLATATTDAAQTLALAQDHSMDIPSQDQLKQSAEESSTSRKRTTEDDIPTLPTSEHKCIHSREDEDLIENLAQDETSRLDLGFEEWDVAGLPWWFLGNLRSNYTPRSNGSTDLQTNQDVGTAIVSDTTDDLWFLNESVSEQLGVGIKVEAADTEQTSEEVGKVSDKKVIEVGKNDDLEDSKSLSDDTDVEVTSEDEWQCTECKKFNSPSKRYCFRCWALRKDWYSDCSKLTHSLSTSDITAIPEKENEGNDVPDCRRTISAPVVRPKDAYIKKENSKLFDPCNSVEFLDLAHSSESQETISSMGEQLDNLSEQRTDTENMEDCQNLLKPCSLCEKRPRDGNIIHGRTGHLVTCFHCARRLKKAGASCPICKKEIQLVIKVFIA
Target sequence (Q00987 whole entry, looked up): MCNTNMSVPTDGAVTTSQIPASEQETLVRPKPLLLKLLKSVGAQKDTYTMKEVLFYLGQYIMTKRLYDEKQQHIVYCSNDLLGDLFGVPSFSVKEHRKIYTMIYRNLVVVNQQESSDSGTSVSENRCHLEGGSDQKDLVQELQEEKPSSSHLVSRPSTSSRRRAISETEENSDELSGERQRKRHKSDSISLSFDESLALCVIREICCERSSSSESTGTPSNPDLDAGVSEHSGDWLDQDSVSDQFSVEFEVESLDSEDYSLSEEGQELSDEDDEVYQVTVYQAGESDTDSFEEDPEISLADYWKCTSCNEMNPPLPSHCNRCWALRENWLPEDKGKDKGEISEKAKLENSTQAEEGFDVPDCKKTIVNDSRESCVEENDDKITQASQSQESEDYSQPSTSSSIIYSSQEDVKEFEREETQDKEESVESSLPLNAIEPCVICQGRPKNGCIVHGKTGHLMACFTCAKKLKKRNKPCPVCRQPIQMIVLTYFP
XBP1 UPR activ – activators of adaptive XBP1 UPR arm, primary screen, cell-based, CHO-XBP1 luciferase reporter, luminescence, uHTS. IRE1-XBP1 UPR activation; percent of tunicamycin response, DMSO as zero. activation, % at 20 µM. actives 0.33% (n = 330,000);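 active = versus positive control, 20 µM dose yields 30% or more activation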;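 note: 100% = tunicamycin at 10 µg/mL and 0% = DMSO only wells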
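Material: CHO cell line with stable XBP1 luciferase reporter; schedule: 16-18 h cell attachment at 37 °C, then 6 h compound exposure; signal: glow luminescence from Steady-Glo reagent; medium: serum-containing F12 medium, 10% FBS; benchmarks: tunicamycin 10 µg/mL and vehicle-only wells; read-out: percent activation relative to tunicamycin reference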
Mdm2 ligase inh – MDM2-luciferase reporter signal enhancers, primary screen, MDM2 E3 ligase inhibitor project, cell-based, luminescence, 1536-well; E3 ubiquitin-protein ligase Mdm2 (Homo sapiens), Q00987; cell-based MDM2 ubiquitination luciferase reporter, 2 h; 0 = plate control, 100 = twice control, blank-subtracted; signal enhancement, % at 5 µM; actives 0.11% (n = 210,000); AID 1230, 2008;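 active = signal enhancement of 30% or more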;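 note: luminescence tracks abundance of the self-degrading MDM2-luciferase fusion protein; higher signal means inhibition of MDM2 E3 ligase activity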
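Assay system: mammalian cells stably expressing self-ubiquitinating, self-degrading MDM2 E3–luciferase fusion. Quantity: 2000 cells in each well. Medium: DMEM culture medium. Compound dosing: single-point 5 µM. Timing: cell settling 4 h, compound treatment 2 h, both 37 °C. Technique: luciferase luminescence. Read-out basis: percent signal gain over controls, blank-subtracted. Benchmarks: plate controls and plate blanks.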
B2AR ag – beta2AR agonists driving receptor internalization, primary screen, cell-based, FAP fluorogen, flow cytometry; Beta-2 adrenergic receptor (Homo sapiens), P07550; Am2.2-beta2AR cells; response, % (no concentration beside the values); actives 0.43% (n = 340,000); AID 504454, 2011;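 active = response above a set limit, near 3 SD of response in nonfluorescent compounds, cut at about 42% in these data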
CHOP UPR activ – activators of apoptotic CHOP UPR arm, primary screen, cell-based, CHO-CHOP luciferase reporter, luminescence, uHTS. UPR activation; percent of tunicamycin response over DMSO baseline. activation, % at 10 µM. actives 0.34% (n = 330,000). AID 449763, 2010;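 active = at 10 µM dose, activation of 40% or more, normalized to positive control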;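 note: 100% = tunicamycin at 10 µg/mL and 0% = DMSO alone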
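measured by = luciferase luminescence | assay system = CHO-CHOP cells, stable luciferase reporter of PERK-eIF2a-CHOP signalling | amount = 500 reporter cells seeded per well | timing = 6 h compound exposure at 37 °C after overnight seeding | controls = positive tunicamycin 10 µg/mL, negative DMSO alone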
Dynein transport – inhibitors of GR-EGFP nuclear translocation, primary screen, dynein cargo transport inhibitor project, imaging, high-content, 3617.4 mouse cells; test concentration mostly 20 µM; stimulated with dexamethasone, 1 µM; stronger effect = lower value; z-score, hits read low; actives 0.47% (n = 220,000);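 active = plate z-score of nuclear minus cytoplasmic receptor signal below a set negative limit, without overly bright fluorescence or cell loss, cut at about -3.5 in these data, passing the limit was not always enough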;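 note: z-score of nuclear minus cytoplasmic ring GR-EGFP intensity difference per well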
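Buffer or medium: tet-free, stripped-serum medium; reagent: dexamethasone at 1.0 µM final, 30 min; incubation: 48 h induction, 1 h compound, 30 min dex at 37 °C; measured by: formaldehyde fixation, Hoechst nuclear stain, 10x automated fluorescence imaging; read-out: nuclear-to-cytoplasmic GR-EGFP distribution per well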
XBP1 UPR conf – IRE1-XBP1 UPR arm activators, confirmation, cell-based, CHO-XBP1 luciferase reporter, luminescence, single concentration. shares compounds with XBP1 UPR activ. AID 485299, 2010. activation, % at 20 µM. actives 63% (n = 1,000);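 active = reporter signal at least 30% of the positive control's activation in two or more of four replicate wells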;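 note: plate controls were DMSO negative control for no effect and tunicamycin 10 µg/mL positive control for full effect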
Mdm2-MdmX conf – Mdm2-MdmX complex disruptors, retested hits, confirmation, luminescence, single concentration | shares compounds with Mdm2 MdmX PPI | Mdm2-MdmX binding, luminescent assay | inhibition, % at 8 µM | actives 55% (n = 10,000) | AID 489028, 2010; in the data active = inhibition above about 40%
FLuc counter – full-length luciferase signal inhibition, confirmation, counter-screen for Mdm2/MdmX interaction inhibitor project, cell-based, single concentration, SaOS-2; shares compounds with Mdm2 MdmX PPI; SaOS-2 full-length luciferase counterscreen, luminescence; inhibition, % at 8 µM; actives 77% (n = 6,200); AID 504607, 2011;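 active = mean inhibition at 8 µM reaching about 37%, which flags the compound as non-specific, limit read from the data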;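 note: p53-null SaOS-2 cells with luciferase driven by a doxycycline-inducible promoter; compound on cells about two nights before reading with doxycycline added after day one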
The depositor's hits bear a star; nt = not tested or not shown.

SMILES	Mdm2 MdmX PPI	XBP1 UPR activ	Mdm2 ligase inh	B2AR ag	CHOP UPR activ	Dynein transport	XBP1 UPR conf	Mdm2-MdmX conf	others
CN(C)CCCN(C(=O)CCc1ccccc1)c1nc2ccc(F)cc2s1	18.3	2.5	-9.2	-0.1	2.2	0.126	nt	nt
CN(C)CCCN(C(=O)c1ccc(S(=O)(=O)N2CCc3ccccc3C2)cc1)c1nc2ccc(F)cc2s1	97.4*	31.3*	nt	49.4*	24.5	nt	71.2*	25.6
CCOc1ccc(S(=O)(=O)NCCCn2ccnc2)cc1	1.8	-3.3	nt	-3.0	0.0	nt	nt	nt
Cc1ccc2nc(NC(=O)c3ccccc3F)sc2c1	-142.9	-8.0	nt	-8.4	1.8	nt	nt	nt
CCOC(=O)Cc1csc(SCC(=O)NC2CCCC2)n1	14.9	-3.1	nt	9.8	-0.3	nt	nt	nt
COc1ccccc1NC(=O)CN1C(=O)NC2(CCCc3ccccc32)C1=O (stereo unspecified)	-7.0	-2.1	nt	-6.2	-0.6	nt	nt	nt
COc1ccc(/C=N/NC(=O)c2cc3c(OC)ccc(OC)c3[nH]2)cc1O	61.1*	31.9*	nt	21.9	1.4	nt	21.1	47.5*	FLuc counter=90.5*
COc1cc(C)c(C2NC(=O)c3ccccc3N2)cc1C (stereo unspecified)	nt	nt	nt	-13.6	nt	nt	nt	nt
Cc1ccccc1NC(=O)Nc1nnc(Cc2ccc([N+](=O)[O-])cc2)s1	66.6*	72.5*	-1.1	10.6	4.8	0.436	3.1	9.8
COc1ccc(/C=N/Nc2cc(C)nc3ccc(Br)cc23)cc1	97.5*	32.1*	nt	36.7	20.0	nt	36.3*	24.6
Cc1c(C(=O)NC2CCCc3ccccc32)cccc1[N+](=O)[O-] (stereo unspecified)	-2.7	-0.5	nt	3.0	-0.6	nt	nt	nt
Cc1cc(NC(=O)c2cccs2)n(-c2nc3ccccc3[nH]2)n1	39.6	22.9	nt	-11.4	4.8	-0.608	nt	nt
C=CCn1c(O)c(C2=c3ccccc3=NC2=O)sc1=Nc1ccc(O)cc1	78.2*	33.5*	-3.9	1.8	-0.4	-0.0388	32.3*	0.8
COc1ccc(-c2nn(-c3ccccc3)cc2/C=N/N2C(=O)CSC2=S)cc1	96.8*	38.9*	-7.1	10.9	21.7	-0.645	27.2*	30.9
Cc1ccccc1OCC(=O)Nc1ccc2[nH]ncc2c1	14.2	-6.5	nt	1.9	-1.1	nt	nt	nt
COc1ccccc1Nc1nnc(SCC(=O)NC(=O)Nc2ccc3c(c2)OCCO3)s1	67.7*	52.1*	-3.4	-0.1	-0.7	-0.76	48.8*	57.5*	FLuc counter=44.1*
CCOc1ccc(OCC(=O)N(CCC2=CCCCC2)c2c(N)n(Cc3ccccc3)c(=O)[nH]c2=O)cc1	68.2*	31.0*	nt	-2.6	1.8	nt	6.7	56.1*	FLuc counter=91.6*

High-throughput results (PubChem BioAssay)
